Data taken from ChEMBL document CHEMBL2424608, “Discovery of novel N-substituted carbazoles as neuroprotective agents with potent anti-oxidative activity” (Eur J Med Chem, 2013).
Activity calls are given as the source filed them. The rule behind the calls is not given here.

These compounds were tested on HT-22 (assay: Neuroprotective activity against mouse HT22 cells assessed as inhibition of HCA-induced cell injury pretreated at 30 uM for 30 mins measured after 24 hrs by MTT assay).
Assay type: functional
How it was run: (§1)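 HT22 mouse hippocampal cells in DMEM/10% FBS at 37 °C, 5% CO2, seeded at 4000 cells/well. Compound (30 mM DMSO stock, diluted in medium) added 30 min before glutamate (2 mM) or HCA (500 µM), then 24 h exposure. Controls get vehicle. Viability by MTT (500 µg/mL, 1 h, 37 °C), DMSO solubilisation, A570 relative to control = 100%. n = 6.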

Row | Compound | inhibition at 30 µM [%] | inhibition
1 | OCCCCn1c2ccccc2c2ccccc21 | 12 | –
2 | c1ccc(-n2c3ccccc3c3ccccc32)cc1 | 5 | –
3 | COc1ccc(-n2c3ccccc3c3ccccc32)cc1 | 71 | –
4 | c1ccc2c(c1)oc1ccccc12 | – | inactive
5 | Cc1ccc(S(=O)(=O)n2c3ccccc3c3ccc4ccccc4c32)cc1 | 30 | –
6 | Cc1ccc(S(=O)(=O)n2c3ccccc3c3ccc(-c4ccccc4)cc32)cc1 | 30 | –
7 | Fc1ccc(-n2c3ccccc3c3ccccc32)cc1 | 0 | –
8 | c1ccc2c(c1)c1ccccc1n2C1CCCCC1 | 10 | –
9 | FC(F)(F)c1ccc(-n2c3ccccc3c3ccccc32)cc1 | 80 | –
10 | Cc1ccc(-n2c3ccccc3c3ccccc32)nc1 | 12 | –
11 | Brc1ccc(-n2c3ccccc3c3ccccc32)cc1 | 0 | –
12 | Cc1ccc(S(=O)(=O)n2c3ccccc3c3ccc(C(F)(F)F)cc32)cc1 | 38 | –
13 | CN(C)c1ccc(-n2c3ccccc3c3ccccc32)cc1 | 81 | –
14 | Clc1ccc(-n2c3ccccc3c3ccccc32)cc1 | 40 | –

The compounds below were run on HT-22 (assay: Neuroprotective activity against mouse HT22 cells assessed as inhibition of HCA-induced cell injury pretreated at 3 uM for 30 mins measured after 24 hrs by MTT assay).
Assay type: functional
How it was run: as §1

Row | Compound | inhibition at 3 µM [%]
15 | OCCCCn1c2ccccc2c2ccccc21 | 0
16 | c1ccc(-n2c3ccccc3c3ccccc32)cc1 | 0
17 | COc1ccc(-n2c3ccccc3c3ccccc32)cc1 | 0
18 | Cc1ccc(S(=O)(=O)n2c3ccccc3c3ccc4ccccc4c32)cc1 | 18
19 | Cc1ccc(S(=O)(=O)n2c3ccccc3c3ccc(-c4ccccc4)cc32)cc1 | 11
20 | Fc1ccc(-n2c3ccccc3c3ccccc32)cc1 | 0
21 | c1ccc2c(c1)c1ccccc1n2C1CCCCC1 | 7
22 | FC(F)(F)c1ccc(-n2c3ccccc3c3ccccc32)cc1 | 0
23 | Cc1ccc(-n2c3ccccc3c3ccccc32)nc1 | 0
24 | Brc1ccc(-n2c3ccccc3c3ccccc32)cc1 | 0
25 | Cc1ccc(S(=O)(=O)n2c3ccccc3c3ccc(C(F)(F)F)cc32)cc1 | 0
26 | CN(C)c1ccc(-n2c3ccccc3c3ccccc32)cc1 | 0
27 | Clc1ccc(-n2c3ccccc3c3ccccc32)cc1 | 0

What follows are compounds tested on HT-22 (assay: Neuroprotective activity against mouse HT22 cells assessed as inhibition of HCA-induced cell injury pretreated at 10 uM for 30 mins measured after 24 hrs by MTT assay).
Assay type: functional
How it was run: as §1

Row | Compound | inhibition at 10 µM [%]
28 | OCCCCn1c2ccccc2c2ccccc21 | 1
29 | c1ccc(-n2c3ccccc3c3ccccc32)cc1 | 0
30 | COc1ccc(-n2c3ccccc3c3ccccc32)cc1 | 32
31 | Cc1ccc(S(=O)(=O)n2c3ccccc3c3ccc4ccccc4c32)cc1 | 30
32 | Cc1ccc(S(=O)(=O)n2c3ccccc3c3ccc(-c4ccccc4)cc32)cc1 | 18
33 | Fc1ccc(-n2c3ccccc3c3ccccc32)cc1 | 0
34 | c1ccc2c(c1)c1ccccc1n2C1CCCCC1 | 8
35 | FC(F)(F)c1ccc(-n2c3ccccc3c3ccccc32)cc1 | 10
36 | Cc1ccc(-n2c3ccccc3c3ccccc32)nc1 | 5
37 | Brc1ccc(-n2c3ccccc3c3ccccc32)cc1 | 0
38 | Cc1ccc(S(=O)(=O)n2c3ccccc3c3ccc(C(F)(F)F)cc32)cc1 | 6
39 | CN(C)c1ccc(-n2c3ccccc3c3ccccc32)cc1 | 30
40 | Clc1ccc(-n2c3ccccc3c3ccccc32)cc1 | 0

Each compound was assayed on HT-22 (assay: Neuroprotective activity against mouse HT22 cells assessed as inhibition of glutamate-induced cell injury pretreated at 30 uM for 30 mins measured after 24 hrs by MTT assay).
Assay type: functional
How it was run: as §1

Row | Compound | inhibition at 30 µM [%] | inhibition
41 | OCCCCn1c2ccccc2c2ccccc21 | 4 | –
42 | c1ccc(-n2c3ccccc3c3ccccc32)cc1 | 6 | –
43 | COc1ccc(-n2c3ccccc3c3ccccc32)cc1 | 59 | –
44 | c1ccc2c(c1)oc1ccccc12 | – | inactive
45 | Cc1ccc(S(=O)(=O)n2c3ccccc3c3ccc4ccccc4c32)cc1 | 26 | –
46 | Cc1ccc(S(=O)(=O)n2c3ccccc3c3ccc(-c4ccccc4)cc32)cc1 | 30 | –
47 | Fc1ccc(-n2c3ccccc3c3ccccc32)cc1 | 0 | –
48 | c1ccc2c(c1)c1ccccc1n2C1CCCCC1 | 20 | –
49 | FC(F)(F)c1ccc(-n2c3ccccc3c3ccccc32)cc1 | 68 | –
50 | Cc1ccc(-n2c3ccccc3c3ccccc32)nc1 | 5 | –
51 | Brc1ccc(-n2c3ccccc3c3ccccc32)cc1 | 0 | –
52 | Cc1ccc(S(=O)(=O)n2c3ccccc3c3ccc(C(F)(F)F)cc32)cc1 | 42 | –
53 | CN(C)c1ccc(-n2c3ccccc3c3ccccc32)cc1 | 77 | –
54 | Clc1ccc(-n2c3ccccc3c3ccccc32)cc1 | 20 | –

Each compound was assayed on HT-22 (assay: Neuroprotective activity against mouse HT22 cells assessed as inhibition of glutamate-induced cell injury pretreated at 10 uM for 30 mins measured after 24 hrs by MTT assay).
Assay type: functional
How it was run: as §1

Row | Compound | inhibition at 10 µM [%]
55 | OCCCCn1c2ccccc2c2ccccc21 | 1
56 | c1ccc(-n2c3ccccc3c3ccccc32)cc1 | 7
57 | COc1ccc(-n2c3ccccc3c3ccccc32)cc1 | 25
58 | Cc1ccc(S(=O)(=O)n2c3ccccc3c3ccc4ccccc4c32)cc1 | 16
59 | Cc1ccc(S(=O)(=O)n2c3ccccc3c3ccc(-c4ccccc4)cc32)cc1 | 19
60 | Fc1ccc(-n2c3ccccc3c3ccccc32)cc1 | 0
61 | c1ccc2c(c1)c1ccccc1n2C1CCCCC1 | 8
62 | FC(F)(F)c1ccc(-n2c3ccccc3c3ccccc32)cc1 | 14
63 | Cc1ccc(-n2c3ccccc3c3ccccc32)nc1 | 0
64 | Brc1ccc(-n2c3ccccc3c3ccccc32)cc1 | 0
65 | Cc1ccc(S(=O)(=O)n2c3ccccc3c3ccc(C(F)(F)F)cc32)cc1 | 10
66 | CN(C)c1ccc(-n2c3ccccc3c3ccccc32)cc1 | 40
67 | Clc1ccc(-n2c3ccccc3c3ccccc32)cc1 | 0

These compounds were tested on HT-22 (assay: Neuroprotective activity against mouse HT22 cells assessed as inhibition of glutamate-induced cell injury pretreated at 3 uM for 30 mins measured after 24 hrs by MTT assay).
Assay type: functional
How it was run: as §1

Row | Compound | inhibition at 3 µM [%]
68 | OCCCCn1c2ccccc2c2ccccc21 | 0
69 | c1ccc(-n2c3ccccc3c3ccccc32)cc1 | 0
70 | COc1ccc(-n2c3ccccc3c3ccccc32)cc1 | 3
71 | Cc1ccc(S(=O)(=O)n2c3ccccc3c3ccc4ccccc4c32)cc1 | 4
72 | Cc1ccc(S(=O)(=O)n2c3ccccc3c3ccc(-c4ccccc4)cc32)cc1 | 12
73 | Fc1ccc(-n2c3ccccc3c3ccccc32)cc1 | 0
74 | c1ccc2c(c1)c1ccccc1n2C1CCCCC1 | 3
75 | FC(F)(F)c1ccc(-n2c3ccccc3c3ccccc32)cc1 | 0
76 | Cc1ccc(-n2c3ccccc3c3ccccc32)nc1 | 0
77 | Brc1ccc(-n2c3ccccc3c3ccccc32)cc1 | 0
78 | Cc1ccc(S(=O)(=O)n2c3ccccc3c3ccc(C(F)(F)F)cc32)cc1 | 0
79 | CN(C)c1ccc(-n2c3ccccc3c3ccccc32)cc1 | 20
80 | Clc1ccc(-n2c3ccccc3c3ccccc32)cc1 | 0
